Experimental data from ChEMBL document CHEMBL3627671, “Novel derivatives of nitro-substituted salicylic acids: Synthesis, antimicrobial activity and cytotoxicity” (Bioorg Med Chem, 2015).

Assays:
Nakaseomyces glabratus [1] = assay: Antifungal activity against Candida glabrata 20/I after 24 hrs by microdilution broth method; type: functional
In short: (§1)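 CLSI M27-A3 broth microdilution in RPMI 1640 with glutamine, buffered to pH 7.0 with MOPS; DMSO diluent. Yeast inoculum 5 × 10^3 ± 0.2 CFU/mL. Moulds grown on Sabouraud agar 3–10 days before spore harvest, final inoculum 0.5-5 × 10^4 CFU/mL, checked in a Bürker chamber. Incubated dark, humid, 35 °C, read at 24 and 48 h visually and at 540 nm. MIC taken as ≥80% (yeasts) or ≥50% (filamentous) growth reduction versus control.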

Pseudomonas aeruginosa [2] = assay: Antibacterial activity against Pseudomonas aeruginosa CCM 1961 after 48 hrs by microdilution broth method; type: functional; conditions: CCM 1961, 48 h
In short: (§2)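 Mueller-Hinton broth microdilution (modified M07-A07), pH 7.4 (±0.2). Compounds dissolved in DMSO, tested at final 500 to 0.49 µmol/L. Inoculum in sterile water matched to 0.5 McFarland. Incubated in the dark, humid atmosphere, 35 °C, read at 24 and 48 h visually and at 540 nm. MIC taken as ≥95% growth reduction (IC95) versus control.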

Staphylococcus aureus [3] = assay: Antibacterial activity against methicillin-resistant Staphylococcus aureus H 5996/08 after 24 hrs by microdilution broth method; type: functional; conditions: H 5996/08, 24 h
Pseudomonas aeruginosa [4] = assay: Antibacterial activity against Pseudomonas aeruginosa CCM 1961 after 24 hrs by microdilution broth method; type: functional; conditions: CCM 1961, 24 h; in short: as §2
Trichosporon asahii [5] = assay: Antifungal activity against Trichosporon asahii 1188 after 48 hrs by microdilution broth method; type: functional; conditions: Trichosporon asahii, 1188, 48 h; in short: as §1
Enterococcus sp. [6] = assay: Antibacterial activity against Enterococcus sp. J 14365/08 after 24 hrs by microdilution broth method; type: functional; conditions: J 14365/08, 24 h; in short: as §2
Klebsiella pneumoniae [7] = assay: Antibacterial activity against ESBL-positive Klebsiella pneumoniae J 14368/08 after 24 hrs by microdilution broth method; type: functional; conditions: J 14368/08, 24 h; in short: as §2
Aspergillus fumigatus [8] = assay: Antifungal activity against Aspergillus fumigatus 231 after 24 hrs by microdilution broth method; type: functional; conditions: Aspergillus fumigatus, 231, 24 h; in short: as §1
Staphylococcus aureus [9] = assay: Antibacterial activity against Staphylococcus aureus CCM 4516/08 after 24 hrs by microdilution broth method; type: functional; conditions: CCM 4516/08, 24 h
Staphylococcus aureus [10] = assay: Antibacterial activity against Staphylococcus aureus CCM 4516/08 after 48 hrs by microdilution broth method; type: functional; conditions: CCM 4516/08, 48 h
[11] = system: Mycobacterium tuberculosis; assay: Antimycobacterial activity against Mycobacterium tuberculosis H37Rv 331/88 after 21 days; type: functional; conditions: H37Rv 331/88, 504 h
Candida albicans [12] = assay: Antifungal activity against Candida albicans ATCC 44859 after 48 hrs by microdilution broth method; type: functional; conditions: ATCC 44859, 48 h; in short: as §1
HepG2 = assay: Cytotoxicity against human HepG2 cells after 24 hrs […]; type: cell-based; conditions: HepG2, 24 h
Candida tropicalis [13] = assay: Antifungal activity against Candida tropicalis 156 after 48 hrs by microdilution broth method; type: functional; conditions: Candida tropicalis, 156, 48 h; in short: as §1
[14] = system: Mycobacterium tuberculosis; assay: Antimycobacterial activity against Mycobacterium tuberculosis H37Rv 331/88 after 14 days; type: functional; conditions: H37Rv 331/88, 336 h
Nakaseomyces glabratus [15] = assay: Antifungal activity against Candida glabrata 20/I after 48 hrs by microdilution broth method; type: functional; in short: as §1
Mycobacterium avium [16] = assay: Antimycobacterial activity against Mycobacterium avium 330/80 after 21 days; type: functional; conditions: 330/80, 504 h
[17] = Selectivity index, ratio of CI50 for human HepG2 cells to MIC100 for Mycobacterium tuberculosis H37Rv 331/88
Klebsiella pneumoniae [18] = assay: Antibacterial activity against Klebsiella pneumoniae D 11750/08 after 24 hrs by microdilution broth method; type: functional; conditions: D 11750/08, 24 h; in short: as §2
Pichia kudriavzevii [19] = assay: Antifungal activity against Candida krusei E28 after 24 hrs by microdilution broth method; type: functional; conditions: E28, 24 h; in short: as §1
Pichia kudriavzevii [20] = assay: Antifungal activity against Candida krusei E28 after 48 hrs by microdilution broth method; type: functional; conditions: E28, 48 h; in short: as §1
Candida albicans [21] = assay: Antifungal activity against Candida albicans ATCC 44859 after 24 hrs by microdilution broth method; type: functional; conditions: ATCC 44859, 24 h; in short: as §1
Klebsiella pneumoniae [22] = assay: Antibacterial activity against ESBL-positive Klebsiella pneumoniae J 14368/08 after 48 hrs by microdilution broth method; type: functional; conditions: J 14368/08, 48 h; in short: as §2
Enterococcus sp. [23] = assay: Antibacterial activity against Enterococcus sp. J 14365/08 after 48 hrs by microdilution broth method; type: functional; conditions: J 14365/08, 48 h; in short: as §2
Mycobacterium avium [24] = assay: Antimycobacterial activity against Mycobacterium avium 330/80 after 14 days; type: functional; conditions: 330/80, 336 h
Lichtheimia corymbifera [25] = assay: Antifungal activity against Absidia corymbifera 272 after 48 hrs by microdilution broth method; type: functional; conditions: Lichtheimia corymbifera, 272, 48 h; in short: as §1
Escherichia coli [26] = assay: Antibacterial activity against Escherichia coli CCM4517 after 48 hrs by microdilution broth method; type: functional; conditions: CCM4517, 48 h; in short: as §2
Staphylococcus aureus [27] = assay: Antibacterial activity against methicillin-resistant Staphylococcus aureus H 5996/08 after 48 hrs by microdilution broth method; type: functional; conditions: H 5996/08, 48 h
Mycobacterium kansasii [28] = assay: Antimycobacterial activity against Mycobacterium kansasii 6509/96 after 21 days; type: functional; conditions: 6509/96, 504 h
In short: (§3)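 Šula's semisynthetic medium micromethod at 37 °C, read after 7, 14 and 21 days. The 1.0 McFarland suspension was diluted 10^-4. MIC determined. 6509/96 is a clinical isolate.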

[29] = system: Trichophyton mentagrophytes; assay: Antifungal activity against Trichophyton mentagrophytes 445 after 48 hrs by microdilution broth method; type: functional; conditions: Trichophyton mentagrophytes, 445, 48 h
[30] = system: Staphylococcus epidermidis; assay: Antibacterial activity against Staphylococcus epidermidis H 6966/08 after 24 hrs by microdilution broth method; type: functional; conditions: H 6966/08, 24 h; in short: as §2
[31] = system: Staphylococcus epidermidis; assay: Antibacterial activity against Staphylococcus epidermidis H 6966/08 after 48 hrs by microdilution broth method; type: functional; conditions: H 6966/08, 48 h; in short: as §2
Mycobacterium kansasii [32] = assay: Antimycobacterial activity against Mycobacterium kansasii 235/80 after 14 days; type: functional; conditions: 235/80, 336 h; in short: as §3
Mycobacterium kansasii [33] = assay: Antimycobacterial activity against Mycobacterium kansasii 235/80 after 7 days; type: functional; conditions: 235/80, 168 h; in short: as §3
Mycobacterium kansasii [34] = assay: Antimycobacterial activity against Mycobacterium kansasii 235/80 after 21 days; type: functional; conditions: 235/80, 504 h; in short: as §3
[35] = system: Trichophyton mentagrophytes; assay: Antifungal activity against Trichophyton mentagrophytes 445 after 24 hrs by microdilution broth method; type: functional; conditions: Trichophyton mentagrophytes, 445, 24 h
Trichosporon asahii [36] = assay: Antifungal activity against Trichosporon asahii 1188 after 24 hrs by microdilution broth method; type: functional; conditions: Trichosporon asahii, 1188, 24 h; in short: as §1
Klebsiella pneumoniae [37] = assay: Antibacterial activity against Klebsiella pneumoniae D 11750/08 after 48 hrs by microdilution broth method; type: functional; conditions: D 11750/08, 48 h; in short: as §2
Escherichia coli [38] = assay: Antibacterial activity against Escherichia coli CCM4517 after 24 hrs by microdilution broth method; type: functional; conditions: CCM4517, 24 h; in short: as §2
Aspergillus fumigatus [39] = assay: Antifungal activity against Aspergillus fumigatus 231 after 48 hrs by microdilution broth method; type: functional; conditions: Aspergillus fumigatus, 231, 48 h; in short: as §1
Lichtheimia corymbifera [40] = assay: Antifungal activity against Absidia corymbifera 272 after 24 hrs by microdilution broth method; type: functional; conditions: Lichtheimia corymbifera, 272, 24 h; in short: as §1
Mycobacterium kansasii [41] = assay: Antimycobacterial activity against Mycobacterium kansasii 6509/96 after 14 days; type: functional; conditions: 6509/96, 336 h; in short: as §3
Mycobacterium kansasii [42] = assay: Antimycobacterial activity against Mycobacterium kansasii 6509/96 after 7 days; type: functional; conditions: 6509/96, 168 h; in short: as §3
Candida tropicalis [43] = assay: Antifungal activity against Candida tropicalis 156 after 24 hrs by microdilution broth method; type: functional; conditions: Candida tropicalis, 156, 24 h; in short: as §1

O=C(Nc1ccc(Cl)c(Cl)c1)c1cc([N+](=O)[O-])ccc1O
8.9 µM: IC50 (HepG2)
125 µM: MIC (Enterococcus sp. [6]) | MIC (Mycobacterium avium [16]) | MIC (Enterococcus sp. [23]) | MIC (Mycobacterium avium [24])
8 µM: MIC [14]
62.5 µM: MIC [30] | MIC [31]
> 500 µM: MIC (Nakaseomyces glabratus [1]) | MIC (Pseudomonas aeruginosa [2]) | MIC (Pseudomonas aeruginosa [4]) | MIC (Trichosporon asahii [5]) | MIC (Klebsiella pneumoniae [7]) | MIC (Aspergillus fumigatus [8]) | MIC (Candida albicans [12]) | MIC (Candida tropicalis [13]) | MIC (Nakaseomyces glabratus [15]) | MIC (Klebsiella pneumoniae [18]) | MIC (Pichia kudriavzevii [19]) | MIC (Pichia kudriavzevii [20]) | MIC (Candida albicans [21]) | MIC (Klebsiella pneumoniae [22]) | MIC (Lichtheimia corymbifera [25]) | MIC (Escherichia coli [26]) | MIC (Trichosporon asahii [36]) | MIC (Klebsiella pneumoniae [37]) | MIC (Escherichia coli [38]) | MIC (Aspergillus fumigatus [39]) | MIC (Lichtheimia corymbifera [40]) | MIC (Candida tropicalis [43])
0.556: Selectivity Index [17]
31.2 µM: MIC (Staphylococcus aureus [3]) | MIC (Staphylococcus aureus [9]) | MIC (Staphylococcus aureus [10]) | MIC (Staphylococcus aureus [27])
250 µM: MIC [29] | MIC [35]
32 µM: MIC (Mycobacterium kansasii [28]) | MIC (Mycobacterium kansasii [32]) | MIC (Mycobacterium kansasii [34]) | MIC (Mycobacterium kansasii [41]) | MIC (Mycobacterium kansasii [42])
16 µM: MIC [11] | MIC (Mycobacterium kansasii [33])
